Calls of active or inactive are those of the source. The rule behind the calls is not given here. Starred links: 1 amine or outer side, 2 acyl side, 3 side chain; linkers in the order of their positions; H or OH if unused. Positions of bridges follow the written chain, without caps; N, C: chain ends. Non-standard residues stand in square brackets, D forms with d. Residues, ends and D or L forms follow the SMILES beside them. *: point of attachment. pTerphenylCO(4''-OnC5H11) = CCCCCOc1ccc(-c2ccc(-c3ccc(C(=O)*)cc3)cc2)cc1; Orn(4R-OH,5R-OH) = O=C([C@H](C[C@@H](O)[C@@H](O)N[*:3])N[*:1])[*:2]; hTyr(3S-OH,4S-OH) = N[C@H](C(=O)O)[C@H](O)[C@@H](O)c1ccc(O)cc1; Pro(3S-OH,4S-Me) = C[C@H]1CN[C@H](C(=O)O)[C@H]1O; Hyp = O=C(O)[C@@H]1C[C@@H](O)CN1
How the values were obtained:
Nakaseomyces glabratus [1] = experiment: Increase in susceptibility to calcofluor white in Candida glabrata isolate 3 assessed as cell wall damage at 4 times MIC after 1 hr relative to control; assay type: functional, organism-based
In short: (§1)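 Cells recovered 8 h after a 1-h drug exposure were grown to exponential phase in YPD with 1% glucose and adjusted to OD599 0.1. Undiluted and 10-fold serially diluted cultures were spotted onto YPD plates containing calcofluor white, then incubated at 30°C for 72 h. Growth compared with no-drug control cells; triplicate.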

Candida parapsilosis [2] = experiment: Fungicidal activity against Candida parapsilosis isolate 1 assessed as log reduction in bacterial count at MIC after drug exposure for 1 hr followed by washout measured after 48 hrs in the absence of drug by PAFE study; assay type: functional; conditions: Lodderomyces parapsilosis
In short: (§2)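 Inoculum about 1 x 10^5 to 5 x 10^5 CFU/ml in RPMI 1640 (MOPS, pH 7.0) with drug, shaken at 35°C for 1 h. Cells were then washed and centrifuged at 1,400 x g for 10 min (3 cycles) and resuspended in warm drug-free RPMI. Samples plated on SDA at 0, 2, 4, 8, 12, 24 and 48 h; CFU counted after 48 h at 35°C. Run twice per isolate; means.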

Nakaseomyces glabratus [3] = experiment: Increase in susceptibility to SDS in Candida glabrata isolate 3 assessed as cell wall damage at MIC after 1 hr relative to control; assay type: functional, organism-based
In short: (§3)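 Cells recovered 8 h after a 1-h drug exposure were grown in YPD with 1% glucose to exponential phase and adjusted to OD599 0.1. Undiluted culture and 10-fold serial dilutions were spotted onto YPD plates containing SDS (0.01 to 0.04%), then incubated 72 h at 30°C. Growth compared with unexposed control cells; triplicate.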

Candida albicans [4] = experiment: Fungicidal activity against Candida albicans isolate 2 assessed as log reduction in bacterial count at MIC after 48 hrs by time-kill analysis; assay type: functional; conditions: isolate 2, 48 h
In short: (§4)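 Isolates subcultured twice on SDA, suspended to 0.5 McFarland, giving ~1 x 10^5 to 5 x 10^5 CFU/ml in MOPS-buffered RPMI 1640 (pH 7.0) with or without drug at multiples of MIC (MIC by CLSI M27-A3). Tubes shaken at 35°C with continuous drug. Sampled at 0–48 h, diluted 10-fold and plated on SDA; CFU counted after 48 h at 35°C. Run twice per isolate; means.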

Candida albicans [5] = experiment: Fungicidal activity against Candida albicans ATCC 90028 assessed as log reduction in bacterial count at 16 times MIC after drug exposure for 1 hr followed by washout measured after 48 hrs in the absence of drug by PAFE study; assay type: functional
In short: (§5)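 Inoculum of about 1 x 10^5 to 5 x 10^5 CFU/ml in MOPS-buffered RPMI (pH 7.0), shaken at 35°C and exposed to drug for 1 h. Cells then washed and centrifuged three times and resuspended in drug-free warm RPMI. Samples plated on SDA at 0, 2, 4, 8, 12, 24 and 48 h, with CFU counted after 48 h at 35°C. Run twice per isolate; values are means.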

Candida parapsilosis [6] = experiment: Antifungal activity against Candida parapsilosis isolate 1 assessed as time period for bacterial growth inhibition at 4 times MIC after 1 hr drug exposure; assay type: functional; in short: as §5
Candida albicans [7] = experiment: Increase in susceptibility to SDS in Candida albicans ATCC 90028 assessed as cell wall damage at 16 times MIC after 1 hr relative to control; assay type: functional, organism-based; in short: as §3
Candida parapsilosis [8] = experiment: Fungicidal activity against Candida parapsilosis isolate S assessed as log reduction in bacterial count at 16 times MIC after drug exposure for 1 hr followed by washout measured after 48 hrs in the absence of drug by PAFE study; assay type: functional; conditions: Lodderomyces parapsilosis; in short: as §2
Nakaseomyces glabratus [9] = experiment: Inhibition of Candida glabrata isolate 1 adherence to human buccal epithelial cells at 4 times MIC after 1 hr by adherence assay relative to control; assay type: functional, Epithelial cell
In short: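 Candida collected 8 h after a 1-h 4x MIC pulse and washout were grown on SDA for 24 h at 35°C. Buccal epithelial cells were pooled from three donors and washed in PBS. Cells (1 x 10^5/ml) were mixed 1:1 by volume with Candida (1 x 10^6/ml) and shaken 1 h at 37°C. Mixtures were filtered, washed, and Gram-stained, and Candida were counted per 100 epithelial cells. Run in duplicate on ≥2 occasions; Student's t test against unexposed controls.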

Candida albicans [10] = experiment: Increase in susceptibility to calcofluor white in Candida albicans isolate 1 assessed as cell wall damage at 4 times MIC after 1 hr relative to control; assay type: functional, organism-based; in short: as §1
Nakaseomyces glabratus [11] = experiment: Increase in susceptibility to SDS in Candida glabrata isolate 1 assessed as cell wall damage at 16 times MIC after 1 hr relative to control; assay type: functional, organism-based; in short: as §3
Candida albicans [12] = experiment: Fungicidal activity against Candida albicans isolate 2 assessed as log reduction in bacterial count at 16 times MIC after drug exposure for 1 hr followed by washout measured after 48 hrs in the absence of drug by PAFE study; assay type: functional
In short: (§6)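 Starting inoculum ~1 x 10^5 to 5 x 10^5 CFU/ml in MOPS-buffered RPMI 1640 (pH 7.0) with drug at multiples of the CLSI M27-A3 MIC. After 1 h at 35°C, cells washed and centrifuged three times at 1,400 x g for 10 min, then resuspended in warm drug-free RPMI. Shaken at 35°C and plated on SDA at 0–48 h; CFU counted after 48 h. Run twice per isolate; means.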

Pichia kudriavzevii = experiment: Fungicidal activity against Candida krusei isolate 1 assessed as log reduction in bacterial count at MIC after 48 hrs by time-kill analysis; assay type: functional; conditions: isolate 1, 48 h; in short: as §4
Candida parapsilosis [13] = experiment: Fungicidal activity against Candida parapsilosis isolate 1 assessed as log reduction in bacterial count at 16 times MIC after drug exposure for 1 hr followed by washout measured after 48 hrs in the absence of drug by PAFE study; assay type: functional; conditions: Lodderomyces parapsilosis; in short: as §6
Candida parapsilosis [14] = experiment: Fungicidal activity against Candida parapsilosis isolate A assessed as log reduction in bacterial count at MIC after 48 hrs by time-kill analysis; assay type: functional; conditions: Lodderomyces parapsilosis
In short: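 Isolates subcultured twice on SDA, then suspended to 0.5 McFarland and diluted into RPMI 1640 (MOPS, pH 7.0) with or without anidulafungin, giving about 1 x 10^5 to 5 x 10^5 CFU/ml. Tubes were shaken at 35°C. Samples were taken at 0, 2, 4, 8, 12, 24 and 48 h, serially diluted 10-fold, plated on SDA, and CFU counted after 48 h at 35°C. Each isolate was run twice; mean values.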

Candida albicans [15] = experiment: Fungicidal activity against Candida albicans isolate 2 assessed as log reduction in bacterial count at MIC after drug exposure for 1 hr followed by washout measured after 48 hrs in the absence of drug by PAFE study; assay type: functional; in short: as §6
Candida albicans [16] = experiment: Antifungal activity against Candida albicans isolate 1 coincubated with mouse J774 macrophages assessed as macrophage induced bacterial cell killing at 4 times MIC (reference value: 14 +/- 8 %); assay type: functional
Candida albicans [17] = experiment: Increase in susceptibility to calcofluor white in Candida albicans isolate 1 assessed as cell wall damage at MIC after 1 hr relative to control; assay type: functional, organism-based; in short: as §1
Candida parapsilosis [18] = experiment: Increase in susceptibility to calcofluor white in Candida parapsilosis isolate A assessed as cell wall damage at 4 times MIC after 1 hr relative to control; assay type: functional, organism-based
In short: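 Candida given a 1-h anidulafungin pulse in MOPS-buffered RPMI 1640 (pH 7.0) at 35°C, washed three times by centrifugation, and regrown drug-free. Cells collected 8 h later, grown in YPD with 1% glucose to exponential phase, and set to OD599 0.1. Undiluted culture and 10-fold dilutions (4 µl) spotted on YPD plates with calcofluor white, then 30°C for 72 h. Triplicate; compared with no-drug cells.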

CCCCCOc1ccc(-c2ccc(-c3ccc(C(=O)N[C@H]4C[C@@H](O)[C@@H](O)NC(=O)[C@@H]5[C@@H](O)[C@@H](C)CN5C(=O)[C@H]([C@@H](C)O)NC(=O)[C@H]([C@H](O)[C@@H](O)c5ccc(O)cc5)NC(=O)[C@@H]5C[C@@H](O)CN5C(=O)[C@H]([C@@H](C)O)NC4=O)cc3)cc2)cc1 [ANIDULAFUNGIN] ({pTerphenylCO(4''-OnC5H11)}-[Orn(4R-OH,5R-OH)]T[Hyp][hTyr(3S-OH,4S-OH)]T[Pro(3S-OH,4S-Me)]; lactam 1-C)
Activity (Nakaseomyces glabratus [1]): Active
log reduction (Candida parapsilosis [2]): 0.81
Activity (Nakaseomyces glabratus [3]): Active
log reduction (Candida albicans [4]): 0.89 log CFU/ml
log reduction (Candida albicans [5]): 2.14
Time (Candida parapsilosis [6]): 8 h
Activity (Candida albicans [7]): Active
log reduction (Candida parapsilosis [8]): 3.05
inhibition (INH) (Nakaseomyces glabratus [9]): 62%
Activity (Candida albicans [10]): Active
Activity (Nakaseomyces glabratus [11]): Active
log reduction (Candida albicans [12]): 1.55
log reduction (Pichia kudriavzevii): 1.74 log CFU/ml
log reduction (Candida parapsilosis [13]): 3.17
log reduction (Candida parapsilosis [14]): 1.76 log CFU/ml
log reduction (Candida albicans [15]): 0.86
inhibition (INH) (Candida albicans [16]): 37%
Activity (Candida albicans [17]): Active
Activity (Candida parapsilosis [18]): Active
